Results of several laboratories.
Target: Acetylcholinesterase (ache, Electrophorus electricus, UniProt O42275)
Effect on: enzyme activity
Mode: inhibitor
Technique: Ellman

`CC(C)(C)OC(=O)NC1CCCN(C(=O)/C=C/c2ccc(Br)cc2)C1` (stereo not shown) has an IC50 of greater than 50 µM.
`CCN(CC)C(=O)Oc1ccc(/C=C/C(=O)NC2CCN(Cc3ccccc3)CC2)cc1OC` gave an IC50 of 2.3 µM.
For `COc1ccc(-c2csc(N/N=C(/C=C/c3c(Cl)cccc3Cl)C(=O)O)n2)cc1`, the IC50 was 0.499 µM.
`Cc1ccc(Cn2cc(COc3ccc(-c4nnc(-c5ccc(F)cc5)o4)cc3)nn2)cc1` has an IC50 of greater than 100 µM.
`CC(C)(C)OC(=O)NC1CCCN(C(=O)/C=C/c2cccc(Cl)c2)C1` (stereo not shown) has an IC50 of greater than 50 µM.
With `CCN(C)C(=O)Oc1ccc(CCC(=O)N2CCC(Cc3ccccc3)CC2)cc1OC` the IC50 was 9.1 µM.
`O=C(O)C(/C=C/c1c(Cl)cccc1Cl)=N\Nc1nc(-c2ccc(F)cc2)cs1` gave an IC50 of 0.299 µM.
`CCN(CC)C(=O)Oc1ccc(/C=C/C(=O)NC2CCN(Cc3ccccc3)CC2)cc1` has an IC50 of 4.5 µM.
With `COc1ccc(-c2nnc(-c3ccc(OCc4cn(Cc5ccc(F)cc5)nn4)cc3)o2)cc1` the IC50 was greater than 100 µM.
`CC(C)(C)OC(=O)NC1CCCN(C(=O)C=Cc2ccccc2)C1` (stereo not shown) has an IC50 of 39.4 µM.
`CCN(CC)C(=O)Oc1ccc(CCC(=O)N2CCC(Cc3ccccc3)CC2)cc1OC` gave an IC50 of 9.3 µM.
`COc1ccc(-c2nnc(-c3ccc(OCc4cn(Cc5ccc(C)cc5)nn4)cc3)o2)cc1` has an IC50 of greater than 100 µM.
`CCN(C)C(=O)Oc1ccc(CCC(=O)N2CCc3ccccc3C2)cc1` has an IC50 of 8.3 µM.
With `O=[N+]([O-])c1ccc(-c2nnc(-c3ccc(OCc4cn(Cc5ccc(Cl)cc5)nn4)cc3)o2)cc1` the IC50 was greater than 100 µM.
The IC50 of `CCOc1ccc(/C=C/C(=O)N2CCCC(NC(=O)OC(C)(C)C)C2)cc1OC` (stereo not shown) is reported as 35.2 µM.
For `O=[N+]([O-])c1ccc(-c2nnc(-c3ccc(OCc4cn(Cc5ccccc5)nn4)cc3)o2)cc1`, the IC50 was greater than 100 µM.
With `CCOc1ccc(/C=C/C(=O)N2CCCC(NC(=O)OC(C)(C)C)C2)cc1` (stereo not shown) the IC50 was greater than 50 µM.
With `COc1ccc(-c2nnc(-c3ccc(OCc4cn(Cc5ccccc5)nn4)cc3)o2)cc1` the IC50 was greater than 100 µM.
With `COc1cc(CCC(=O)N2CCC(Cc3ccccc3)CC2)ccc1OC(=O)N1CCOCC1` the IC50 was 7.2 µM.
With `COc1cccc(/C=C/C(=O)N2CCCC(NC(=O)OC(C)(C)C)C2)c1` (stereo not shown) the IC50 was greater than 50 µM.
For `COc1ccc(-c2nnc(-c3ccc(OCc4cn(Cc5ccc(Cl)cc5)nn4)cc3)o2)cc1`, the IC50 was greater than 100 µM.
For `COc1cc(/C=C/C(=O)NC2CCN(Cc3ccccc3)CC2)ccc1OC(=O)N(C)C`, the IC50 was 5.2 µM.
For `Cc1ccc(/C=C/C(=O)N2CCCC(NC(=O)OC(C)(C)C)C2)cc1` (stereo not shown), the IC50 was greater than 50 µM.
With `Fc1ccc(Cn2cc(COc3ccc(-c4nnc(-c5ccc(F)cc5)o4)cc3)nn2)cc1` the IC50 was greater than 100 µM.
`CN(C)C(=O)Oc1ccc(/C=C/C(=O)NC2CCN(Cc3ccccc3)CC2)cc1` has an IC50 of 5.9 µM.
